Experimental data taken from ChEMBL document CHEMBL1138881, “Application of phosphoramidate ProTide technology significantly improves antiviral potency of carbocyclic adenosine derivatives” (J Med Chem, 2006).

Key:
[1] = test system: Human immunodeficiency virus 1; assay: Antiviral activity against HIV1 3B in MT4 cells; assay type: functional, organism-based; conditions: Human immunodeficiency virus 1, 3B
Method in brief: (§1)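 MT-4 cells at 4.5 × 10⁵ cells/mL were infected with 100 CCID₅₀/mL of HIV-1 or HIV-2. Viable cells were then counted after trypan blue staining, and EC₅₀ was derived from these viable-cell counts.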

[2] = test system: Human immunodeficiency virus 2; assay: Antiviral activity against HIV2 ROD in MT4 cells; assay type: functional, organism-based; conditions: Human immunodeficiency virus 2, ROD; method in brief: as §1
[3] = test system: MT4; assay: Cytotoxicity against MT4 cells; assay type: functional; conditions: Homo sapiens
Method in brief: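 Exponentially growing MT-4 cells were resuspended at 5 × 10⁵ cells/mL in RPMI 1640 with 20% FBS and 20% IL-2. They were infected with HIV-1 IIIB (100 × TCID₅₀ per well) for 1 h at 37 °C, with mock-infected cells run in parallel. The suspension was diluted 6-fold onto serially diluted compound and incubated for 5 days at 37 °C in 5% CO₂. MTS staining was read at 492 nm.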

[4] = test system: Human immunodeficiency virus 1; assay: Antiviral activity against HIV1 3B in CEM cells; assay type: functional, organism-based; conditions: Human immunodeficiency virus 1, 3B, CCRF-CEM
Method in brief: (§2)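 CEM cells at 4.5 × 10⁵ cells/mL were infected with 100 CCID₅₀/mL of HIV-1 or HIV-2. Giant-cell formation was scored microscopically. EC₅₀ was the concentration preventing syncytium formation by 50%.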

[5] = test system: Human immunodeficiency virus 2; assay: Antiviral activity against HIV2 ROD in CEM cells; assay type: functional, organism-based; conditions: Human immunodeficiency virus 2, ROD, CCRF-CEM; method in brief: as §2
[6] = test system: Hepatitis B virus; assay: Antiviral activity against HBV in HepG2 2.2.15 cells; assay type: functional, organism-based
Method in brief: (§3)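 HepG2 2.2.15 cells, which produce HBV constitutively, were seeded at 5 × 10³ per well. Drug-containing medium was replaced every other day for 9 days. Virions in the supernatant were captured on anti-HBsAg plates, and their DNA was quantified by PCR against an HBV standard curve and normalized to untreated cells. For cell growth, monolayers were ethanol-fixed and stained with bisbenzimide H33342, and fluorescence was compared with untreated cells. SI = CC₅₀/EC₅₀.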

[7] = test system: HepG2; assay: Cytotoxicity against HepG2 2.2.15 cells; assay type: functional; conditions: Homo sapiens; method in brief: as §3
[8] = test system: Cynomolgus monkey; assay: Metabolic stability in cynomolgus monkey liver S9 fraction; assay type: ADME, Macaca fascicularis
Method in brief: (§4)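 Pooled cynomolgus S9 (liver or intestinal segments), test compound 10 µM final, 37 °C, DMSO <1% final; reaction started with NADPH 2.5 mM final. Aliquots taken at 0 (preincubation), 10, 20, 30 and 60 min, quenched with cold acetonitrile, centrifuged; supernatant parent measured by LC/MS/MS. Stability given as % remaining from pre- vs postincubation peak areas.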

[9] = test system: Cynomolgus monkey; assay: Metabolic stability in cynomolgus monkey intestine S9 fraction; assay type: ADME, Macaca fascicularis; method in brief: as §4
[10] = test system: CEM cells (Homo sapiens); assay: Cytotoxicity against CEM cells
[11] = test system: HepG2; assay: Selectivity index, CC50 for HepG2 2.2.15 cells/EC50 for HBV; assay type: functional; method in brief: as §3

Structure (SMILES)	EC50 [1]	EC50 [2]	CC50 [3]	EC50 [4]	EC50 [5]	EC50 [6]	CC50 [7]	Stability [8]	Stability [9]	CC50 [10]	Ratio CC50/EC50 [11]
COC(=O)[C@H](CC(C)C)NP(=O)(OC[C@H]1C=C[C@@H](n2cnc3c(N)ncnc32)C1)Oc1ccccc1 (stereo partly specified)	0.19 µM	0.13 µM	> 5 µM	0.42 µM	0.56 µM	0.01 µM	20 µM	0%	75%	70 µM	–
CC(C)OC(=O)[C@H](C)NP(=O)(OC[C@H]1C=C[C@@H](n2cnc3c(N)ncnc32)C1)Oc1ccccc1 (stereo partly specified)	0.15 µM	0.22 µM	91.4 µM	0.3 µM	0.25 µM	0.006 µM	> 2 µM	8%	90%	84 µM	–
C[C@H](NP(=O)(OC[C@H]1C=C[C@@H](n2cnc3c(N)ncnc32)C1)Oc1ccccc1)C(=O)OC(C)(C)C (stereo partly specified)	< 0.26 µM	3.08 µM	< 25 µM	2.93 µM	3.67 µM	0.25 µM	170 µM	1%	96%	130 µM	–
COC(=O)c1ccc(OP(=O)(N[C@@H](C)C(=O)OC)OC[C@H]2C=C[C@@H](n3cnc4c(N)ncnc43)C2)cc1 (stereo partly specified)	0.12 µM	0.056 µM	> 4 µM	0.13 µM	0.13 µM	0.004 µM	> 2 µM	7%	48%	12.9 µM	–
COC(=O)[C@H](C)NP(=O)(OC[C@H]1C=C[C@@H](n2cnc3c(N)ncnc32)C1)Oc1ccccc1 (stereo partly specified)	0.03 µM	0.043 µM	6.4 µM	0.13 µM	0.09 µM	0.017 µM	1280 µM	24%	74%	18.1 µM	75000
CCOC(=O)c1cccc(OP(=O)(N[C@@H](C)C(=O)OC)OC[C@H]2C=C[C@@H](n3cnc4c(N)ncnc43)C2)c1 (stereo partly specified)	0.053 µM	0.033 µM	4.39 µM	0.065 µM	0.08 µM	0.004 µM	> 2 µM	19%	42%	8.39 µM	–
C[C@H](NP(=O)(OC[C@H]1C=C[C@@H](n2cnc3c(N)ncnc32)C1)Oc1ccccc1)C(=O)OCC(C)(C)C (stereo partly specified)	0.043 µM	0.03 µM	> 10 µM	0.067 µM	0.083 µM	0.003 µM	13 µM	0%	57%	19.5 µM	–
COC(=O)[C@@H](NP(=O)(OC[C@H]1C=C[C@@H](n2cnc3c(N)ncnc32)C1)Oc1ccccc1)C(C)C (stereo partly specified)	0.64 µM	1.05 µM	< 25 µM	1 µM	4.5 µM	0.02 µM	120 µM	2%	91%	167 µM	–
COC(=O)CNP(=O)(OC[C@H]1C=C[C@@H](n2cnc3c(N)ncnc32)C1)Oc1ccccc1 (stereo partly specified)	4.35 µM	5.73 µM	> 100 µM	13.5 µM	20 µM	0.086 µM	> 2 µM	46%	85%	≥ 250 µM	–
